pIC50: −log10 of the molar value. In brackets after ≈: the same amount, converted by molar mass.
What was measured:
HEK-293T = assay: Cytotoxicity against HEK293T cells measured after 48 hrs by CCK8 assay; assay type: cell-based; details: Homo sapiens
In short: (§1)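 Cells kept in DMEM with 10% FBS and penicillin-streptomycin at 37 °C, 5% CO2. About 1×10^4 cells per well attached for 24 h, then exposed for 48 h to 0.3, 1, 3, 10, 30 and 100 µmol/L of compound, in triplicate wells. CCK-8 added for 3 h, OD read at 450 nm. IC50 is the concentration inhibiting growth by 50%.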

[1] = Selectivity index, ratio of IC50 for HEK293T cells to MIC for Pseudomonas aeruginosa CMCC 10104; assay type: toxicity; details: human, read-out: Selectivity Index
[2] = Selectivity index, ratio of IC50 for HEK293T cells to MIC for Staphylococcus aureus CMCC(B) 26003; assay type: toxicity; details: human, read-out: Selectivity Index
Pseudomonas aeruginosa [3] = assay: Antibacterial activity against Pseudomonas aeruginosa CMCC 27853 measured after 24 hrs by ELISA; assay type: functional; details: CMCC 27853, 24 h
In short: (§2)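 Broth microdilution MIC. Mid-log bacteria in MHB or TSB diluted 1000-fold, inoculated at 10^5 CFU/mL. Compounds added from DMSO stocks; final DMSO at most 0.05%. Incubation 24 h at 37 °C. Growth read as absorbance at 630 nm. MIC taken as the lowest concentration giving complete growth inhibition. Three independent experiments.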

[4] = Selectivity index, ratio of IC50 for HEK293T cells to MIC for Staphylococcus aureus CMCC 25923; assay type: toxicity; details: human, read-out: Selectivity Index
Staphylococcus aureus [5] = assay: Antibacterial activity against Staphylococcus aureus CMCC 25923 measured after 24 hrs by ELISA; assay type: functional; details: CMCC 25923, 24 h; in short: as §2
[6] = Cytotoxicity against human A590 cells measured after 48 hrs by CCK8 assay; assay type: functional, cell-based; in short: as §1
Enterococcus faecalis = assay: Antibacterial activity against Enterococcus faecalis CMCC 29212 measured after 24 hrs by ELISA; assay type: functional; details: CMCC 29212, 24 h; in short: as §2
[7] = Selectivity index, ratio of IC50 for HEK293T cells to MIC for methicillin-resistant Staphylococcus aureus ATCC 33591; assay type: toxicity; details: human, read-out: Selectivity Index
Escherichia coli [8] = assay: Antibacterial activity against multidrug-resistant Escherichia coli ATCC BAA-196 measured after 24 hrs by ELISA; assay type: functional; details: ATCC BAA-196, 24 h
In short: (§3)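 Broth serial dilution MIC. Mid-log bacteria in Mueller-Hinton or Tryptone Soya broth, diluted 1000-fold and inoculated at 10^5 CFU/mL. Compounds from DMSO stock, final DMSO ≤0.05%. Incubated 24 h at 37 °C; growth read as absorbance at 630 nm. MIC is the lowest concentration giving complete growth inhibition. Three independent experiments.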

Escherichia coli [9] = assay: Antibacterial activity against Escherichia coli CMCC 44568 measured after 24 hrs by ELISA; assay type: functional; details: CMCC 44568, 24 h; in short: as §2
Pseudomonas aeruginosa [10] = assay: Antibacterial activity against multidrug-resistant Pseudomonas aeruginosa ATCC BAA-2111 measured after 24 hrs by ELISA; assay type: functional; details: ATCC BAA-2111, 24 h; in short: as §3
[11] = Selectivity index, ratio of IC50 for HEK293T cells to MIC for multidrug-resistant Pseudomonas aeruginosa ATCC BAA-2111; assay type: toxicity; details: human, read-out: Selectivity Index
[12] = Selectivity index, ratio of IC50 for HEK293T cells to MIC for methicillin-resistant Staphylococcus aureus ATCC 43300; assay type: toxicity; details: human, read-out: Selectivity Index
Escherichia coli [13] = assay: Antibacterial activity against Escherichia coli CMCC 25922 measured after 24 hrs by ELISA; assay type: functional; details: CMCC 25922, 24 h; in short: as §2
Staphylococcus aureus [14] = assay: Antibacterial activity against methicillin-resistant Staphylococcus aureus ATCC 43300 measured after 24 hrs by ELISA; assay type: functional; details: ATCC 43300, 24 h; in short: as §3
[15] = Selectivity index, ratio of IC50 for HEK293T cells to MIC for Streptococcus pneumoniae CMCC 31968; assay type: toxicity; details: human, read-out: Selectivity Index
[16] = Selectivity index, ratio of IC50 for HEK293T cells to MIC for Bacillus subtilis CMCC 63501; assay type: toxicity; details: human, read-out: Selectivity Index
Streptococcus pyogenes = assay: Antibacterial activity against Streptococcus pyogenes CMCC 32067 measured after 24 hrs by ELISA; assay type: functional; details: CMCC 32067, 24 h; in short: as §2
[17] = Selectivity index, ratio of IC50 for HEK293T cells to MIC for Escherichia coli CMCC 25922; assay type: toxicity; details: human, read-out: Selectivity Index
SGC-7901 = assay: Cytotoxicity against human SGC7901 cells measured after 48 hrs by CCK8 assay; assay type: functional, cell-based; details: SGC-7901, 48 h; in short: as §1
Staphylococcus aureus [18] = assay: Antibacterial activity against Staphylococcus aureus CMCC(B) 26003 measured after 24 hrs by ELISA; assay type: functional; details: CMCC(B) 26003, 24 h; in short: as §2
Pseudomonas aeruginosa [19] = assay: Antibacterial activity against Pseudomonas aeruginosa CMCC 10104 measured after 24 hrs by ELISA; assay type: functional; details: CMCC 10104, 24 h; in short: as §2
[20] = Selectivity index, ratio of IC50 for HEK293T cells to MIC for Enterococcus faecalis CMCC 29212; assay type: toxicity; details: human, read-out: Selectivity Index
[21] = Selectivity index, ratio of IC50 for HEK293T cells to MIC for multidrug-resistant Escherichia coli ATCC BAA-196; assay type: toxicity; details: human, read-out: Selectivity Index
[22] = Selectivity index, ratio of IC50 for HEK293T cells to MIC for Streptococcus pyogenes CMCC 32067; assay type: toxicity; details: human, read-out: Selectivity Index
Bacillus subtilis = assay: Antibacterial activity against Bacillus subtilis CMCC 63501 measured after 24 hrs by ELISA; assay type: functional; details: CMCC 63501, 24 h; in short: as §2
[23] = Selectivity index, ratio of IC50 for HEK293T cells to MIC for Pseudomonas aeruginosa CMCC 27853; assay type: toxicity; details: human, read-out: Selectivity Index
Staphylococcus aureus [24] = assay: Antibacterial activity against methicillin-resistant Staphylococcus aureus ATCC 33591 measured after 24 hrs by ELISA; assay type: functional; details: ATCC 33591, 24 h; in short: as §3
[25] = Selectivity index, ratio of IC50 for HEK293T cells to MIC for Escherichia coli CMCC 44568; assay type: toxicity; details: human, read-out: Selectivity Index
Streptococcus pneumoniae = assay: Antibacterial activity against Streptococcus pneumoniae CMCC 31968 measured after 24 hrs by ELISA; assay type: functional; details: CMCC 31968, 24 h

SMILES	MIC (Pseudomonas aeruginosa [3])	MIC (Staphylococcus aureus [5])	MIC (Enterococcus faecalis)	MIC (Escherichia coli [8])	MIC (Escherichia coli [9])	MIC (Pseudomonas aeruginosa [10])	MIC (Escherichia coli [13])	MIC (Staphylococcus aureus [14])	MIC (Streptococcus pyogenes)	MIC (Staphylococcus aureus [18])	MIC (Pseudomonas aeruginosa [19])	MIC (Bacillus subtilis)	MIC (Staphylococcus aureus [24])	MIC (Streptococcus pneumoniae)	further results
Cc1ccc(S(=O)(=O)n2cc(/C=N\NC(=N)N)c3cc(Br)ccc32)cc1	> 296 µM	2.31 µM (≈ 1 µg/mL)	9.24 µM (≈ 4.01 µg/mL)	1.15 µM (≈ 0.499 µg/mL)	2.31 µM (≈ 1 µg/mL)	> 73.9 µM	9.24 µM (≈ 4.01 µg/mL)	1.15 µM (≈ 0.499 µg/mL)	> 296 µM	2.31 µM (≈ 1 µg/mL)	> 296 µM	2.31 µM (≈ 1 µg/mL)	1.15 µM (≈ 0.499 µg/mL)	> 296 µM	pIC50 (HEK-293T): 4.13; selectivity ratio [1]: < 0.25; selectivity ratio [2]: 31.8; selectivity ratio [4]: 31.8; pIC50 [6]: 4.82; selectivity ratio [7]: 63.9; selectivity ratio [11]: < 0.99; selectivity ratio [12]: 63.9; selectivity ratio [15]: < 0.25; selectivity ratio [16]: 31.8; selectivity ratio [17]: 7.95; pIC50 (SGC-7901): 5.40; selectivity ratio [20]: 7.95; selectivity ratio [21]: 63.9; selectivity ratio [22]: < 0.24; selectivity ratio [23]: < 0.25; selectivity ratio [25]: 31.8
COc1c(N2CCNC(C)C2)c(F)cc2c(=O)c(C(=O)O)cn(C3CC3)c12 (centres undefined) [GATIFLOXACIN]	5.33 µM (≈ 2 µg/mL)	0.33 µM (≈ 0.124 µg/mL)	2.67 µM (≈ 1 µg/mL)	1.33 µM (≈ 0.499 µg/mL)	0.33 µM (≈ 0.124 µg/mL)	2.66 µM (≈ 0.999 µg/mL)	0.33 µM (≈ 0.124 µg/mL)	1.33 µM (≈ 0.499 µg/mL)	> 341 µM	0.33 µM (≈ 0.124 µg/mL)	5.33 µM (≈ 2 µg/mL)	5.33 µM (≈ 2 µg/mL)	0.67 µM (≈ 0.252 µg/mL)	> 341 µM	–
COc1c(N2C[C@@H]3CCCN[C@@H]3C2)c(F)cc2c(=O)c(C(=O)O)cn(C3CC3)c12 [MOXIFLOXACIN]	–	0.31 µM (≈ 0.124 µg/mL)	–	1.25 µM (≈ 0.502 µg/mL)	0.31 µM (≈ 0.124 µg/mL)	–	0.31 µM (≈ 0.124 µg/mL)	1.25 µM (≈ 0.502 µg/mL)	> 319 µM	0.31 µM (≈ 0.124 µg/mL)	9.98 µM (≈ 4.01 µg/mL)	–	0.62 µM (≈ 0.249 µg/mL)	> 319 µM	–
Cc1onc(-c2ccccc2)c1C(=O)N[C@@H]1C(=O)N2[C@@H]1SC(C)(C)[C@@H]2C(=O)O [OXACILLIN]	> 319 µM	0.31 µM (≈ 0.124 µg/mL)	319 µM (≈ 128 µg/mL)	–	> 319 µM	–	319 µM (≈ 128 µg/mL)	160 µM (≈ 64.1 µg/mL)	> 319 µM	0.31 µM (≈ 0.124 µg/mL)	> 319 µM	> 319 µM	19.9 µM (≈ 8.01 µg/mL)	> 319 µM	–
CC1(C)S[C@@H]2[C@H](NC(=O)Cc3ccccc3)C(=O)N2[C@H]1C(=O)O [PENICILLIN G]	> 383 µM	0.37 µM (≈ 0.124 µg/mL)	383 µM (≈ 128 µg/mL)	–	> 383 µM	–	383 µM (≈ 128 µg/mL)	95.8 µM (≈ 32 µg/mL)	> 383 µM	0.37 µM (≈ 0.124 µg/mL)	95.8 µM (≈ 32 µg/mL)	383 µM (≈ 128 µg/mL)	> 95.8 µM	> 383 µM	–
